From ChEMBL document CHEMBL1139003, “Novel endotoxin-sequestering compounds with terephthalaldehyde-bis-guanylhydrazone scaffolds” (Bioorg Med Chem Lett, 2006)

Columns and labels:
[1] = tested on: J774.A1; assay: Inhibition of LPS-induced production of nitric oxide in murine J774.A1 cells; assay type: functional, cell-based, Mus musculus
How it was run: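 Murine J774 cells grown in medium containing fetal bovine serum are stimulated with LPS. Nitric oxide production is read as nitrite. IC50 is the concentration giving 50% inhibition of NO.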

[2] = tested on: Lipopolysaccharide (LPS); assay: Binding affinity to lipid A moiety of LPS present in Gram negative bacteria by fluorescent probe method; assay type: functional
How it was run: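 Homogeneous, automated fluorescence displacement assay run in aqueous buffer. A fluorescent probe is bound to LPS and test ligand displaces it. ED50 is the ligand concentration that displaces 50% of the bound probe and is taken as relative binding affinity.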

[3] = species: Mus musculus; assay: Decrease in lethality in D-galactosamine-sensitized mice challenged with LPS at 200 ng/mouse; assay type: functional, organism-based
How it was run: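 Mice primed with D-galactosamine receive graded doses of test compound and are challenged with a supralethal LPS dose of 200 ng/mouse. The endpoint is lethality.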

[4] = species: Mus musculus; assay: Decrease in lethality in D-galactosamine-sensitized mice challenged with LPS at 200 ng/mouse

Compound	IC50 ([1]; Mus musculus, J774.A1) [µM]	ED50 [2] [µM]	IC50 ([1]; j774.a1) [µM]	Activity [3]	Activity [4]
POLYMYXIN B [listing 1 of 2 here]	–	1.67	–	–	–
N=C(N)N/N=C/c1ccc(/C=N/NC(=N)N)c(O)c1O	26.4	43.7	–	–	–
CCCCCCCCCCCCCCOc1c(/C=N/N=C(N)N)ccc(/C=N/N=C(N)N)c1OCCCCCCCCCCCCCC	14.9	> 500	–	–	–
POLYMYXIN B [listing 2 of 2 here]	–	–	0.98	–	–
COc1c(/C=N/N=C(N)N)ccc(/C=N/NC(=N)N)c1OC	28	42.3	–	–	–
N=C(N)N/N=C/c1ccc(/C=N/NC(=N)N)cc1	24.4	34.6	–	–	–

The remaining compounds from weak to strong by IC50 ([1]; Mus musculus, J774.A1), led by results:

IC50 ([1]; Mus musculus, J774.A1) [µM]	ED50 [2] [µM]	IC50 ([1]; j774.a1) [µM]	Compound	Activity [3]	Activity [4]
9.64	29.9	–	C=CCOc1c(/C=N/NC(=N)N)ccc(/C=N/NC(=N)N)c1OCC=C	–	–
8.38	12.7	–	CCCOc1c(/C=N/N=C(N)N)ccc(/C=N/N=C(N)N)c1OCCC	–	–
4.67	13.2	–	CCCCCCOc1c(/C=N/N=C(N)N)ccc(/C=N/NC(=N)N)c1OCCCCCC	–	–
4.56	22.8	–	CCOc1c(/C=N/N=C(N)N)ccc(/C=N/N=C(N)N)c1OCC	–	–
4.15	9.44	–	CCCCOc1c(/C=N/N=C(N)N)ccc(/C=N/NC(=N)N)c1OCCCC	–	–
3.54	7.82	–	CCCCCOc1c(/C=N/N=C(N)N)ccc(/C=N/N=C(N)N)c1OCCCCC	–	–
3.45	39.5	–	CCCCCCCCOc1c(/C=N/N=C(N)N)ccc(/C=N/N=C(N)N)c1OCCCCCCCC	Dose-dependent effect	Dose-dependent effect
